Here are results for 16 compounds from ChEMBL document CHEMBL4613279, “Synthesis, Cytotoxicity Evaluation, and Computational Insights of Novel 1,4-Diazepane-Based Sigma Ligands” (ACS Med Chem Lett, 2020).

In brackets after ≈: the same amount, converted by molar mass.

Series [1] is described as follows: Cytotoxicity against human PANC1 cells assessed as cell viability at 50 uM after 48 hrs by MTT assay relative to control. The series is classed as cell-based. The following applies: PANC-1 cells, read-out: Activity. A digest of the protocol:
(§1)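 Viability of human pancreatic carcinoma PANC1 and neuroblastoma SH-SY5Y cells, both chosen for high σ1R expression, measured by MTT assay across several test concentrations; viability expressed as percent.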

The target of series [2] is T1, Sigma intracellular receptor 2 (Rattus norvegicus, UniProt Q5U3Y7).
T1 sequence (Q5U3Y7 whole entry): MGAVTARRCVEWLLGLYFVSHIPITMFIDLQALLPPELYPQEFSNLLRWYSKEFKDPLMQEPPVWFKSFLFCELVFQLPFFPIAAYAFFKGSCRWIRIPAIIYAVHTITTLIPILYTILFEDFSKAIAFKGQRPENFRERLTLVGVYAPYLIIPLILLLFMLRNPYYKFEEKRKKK
Briefly: Displacement of [3H]-Di-o-tolylguanidine from sigma-2 receptor in rat liver membranes after 120 mins by scintillation counting method. The series is classed as cell membranes, Membrane.

A short description of series [3]: Antioxidant activity assessed as ABTS radical scavenging activity incubated for 40 mins. The series is classed as functional.
Series [4] has as its target Sigma non-opioid intracellular receptor 1 (Cavia porcellus, UniProt Q60492). Briefly: Displacement of [3H]-(+)pentazocine from sigma-1 receptor in guinea pig brain membranes after 120 mins by scintillation counting method. The series is classed as cell membranes, Membrane.
The nature of series [5]: Cytotoxicity against human PANC1 cells assessed as cell viability at 100 uM after 48 hrs by MTT assay relative to control. The following applies: PANC-1 cells, read-out: Activity. The series is classed as cell-based. In a few lines: as §1
A short description of series [6]: Cytotoxicity against human SH-SY5Y cells assessed as cell viability at 50 uM after 48 hrs by MTT assay relative to control. It is filed as cell-based. The following applies: read-out: Activity. A digest of the protocol: as §1
Series [7] is described as follows: Cytotoxicity against human SH-SY5Y cells assessed as cell viability at 100 uM after 48 hrs by MTT assay relative to control. It is filed as cell-based. The following applies: read-out: Activity. In a few lines:
as §1

Series [8] concerns the target Glutamate receptor ionotropic, NMDA 2B (Homo sapiens, UniProt Q05586+Q13224). Briefly: Displacement of [3H]ifenprodil from GluN2B (unknown origin) expressed in mouse L(tk-) cell membranes co-expressing GluN1a incubated for 120 mins by scintillation counting method.
Series [9] can be described thus: Antioxidant activity in pH 7.4 PBS assessed as H2O2 radical scavenging activity. The series is classed as functional.
Series [10] deals with T2, Sigma intracellular receptor 2 (Rattus norvegicus) (UniProt Q5U3Y7).
T2 sequence (whole entry): T1 sequence (Q5U3Y7 whole entry)
Briefly: Displacement of [3H]-Di-o-tolylguanidine from sigma-2 receptor in rat liver membranes at 1 uM after 120 mins by scintillation counting method relative to control. The series is classed as cell membranes. The following applies: Membrane.

Series [11] deals with Glutamate receptor ionotropic, NMDA 2B (Homo sapiens) (UniProt Q13224). Briefly: Displacement of [3H]ifenprodil from GluN2B (unknown origin) expressed in mouse L(tk-) cell membranes co-expressing GluN1a at 1 uM incubated for 120 mins by scintillation counting method relative to control.
Another series concerns SH-SY5Y. Briefly: Cytotoxicity against human SH-SY5Y cells at 12.5 to 100 uM after 48 hrs by MTT assay. It is filed as cell-based. A digest of the protocol:
as §1

A further series concerns PANC-1. Briefly: Cytotoxicity against human PANC1 cells at 12.5 to 100 uM after 48 hrs by MTT assay. It is filed as cell-based. The settings on record: panc-1, 48 h. A digest of the protocol:
as §1

Glutamate receptor ionotropic, NMDA 2B, sequence (Q13224 whole entry, one chain of several): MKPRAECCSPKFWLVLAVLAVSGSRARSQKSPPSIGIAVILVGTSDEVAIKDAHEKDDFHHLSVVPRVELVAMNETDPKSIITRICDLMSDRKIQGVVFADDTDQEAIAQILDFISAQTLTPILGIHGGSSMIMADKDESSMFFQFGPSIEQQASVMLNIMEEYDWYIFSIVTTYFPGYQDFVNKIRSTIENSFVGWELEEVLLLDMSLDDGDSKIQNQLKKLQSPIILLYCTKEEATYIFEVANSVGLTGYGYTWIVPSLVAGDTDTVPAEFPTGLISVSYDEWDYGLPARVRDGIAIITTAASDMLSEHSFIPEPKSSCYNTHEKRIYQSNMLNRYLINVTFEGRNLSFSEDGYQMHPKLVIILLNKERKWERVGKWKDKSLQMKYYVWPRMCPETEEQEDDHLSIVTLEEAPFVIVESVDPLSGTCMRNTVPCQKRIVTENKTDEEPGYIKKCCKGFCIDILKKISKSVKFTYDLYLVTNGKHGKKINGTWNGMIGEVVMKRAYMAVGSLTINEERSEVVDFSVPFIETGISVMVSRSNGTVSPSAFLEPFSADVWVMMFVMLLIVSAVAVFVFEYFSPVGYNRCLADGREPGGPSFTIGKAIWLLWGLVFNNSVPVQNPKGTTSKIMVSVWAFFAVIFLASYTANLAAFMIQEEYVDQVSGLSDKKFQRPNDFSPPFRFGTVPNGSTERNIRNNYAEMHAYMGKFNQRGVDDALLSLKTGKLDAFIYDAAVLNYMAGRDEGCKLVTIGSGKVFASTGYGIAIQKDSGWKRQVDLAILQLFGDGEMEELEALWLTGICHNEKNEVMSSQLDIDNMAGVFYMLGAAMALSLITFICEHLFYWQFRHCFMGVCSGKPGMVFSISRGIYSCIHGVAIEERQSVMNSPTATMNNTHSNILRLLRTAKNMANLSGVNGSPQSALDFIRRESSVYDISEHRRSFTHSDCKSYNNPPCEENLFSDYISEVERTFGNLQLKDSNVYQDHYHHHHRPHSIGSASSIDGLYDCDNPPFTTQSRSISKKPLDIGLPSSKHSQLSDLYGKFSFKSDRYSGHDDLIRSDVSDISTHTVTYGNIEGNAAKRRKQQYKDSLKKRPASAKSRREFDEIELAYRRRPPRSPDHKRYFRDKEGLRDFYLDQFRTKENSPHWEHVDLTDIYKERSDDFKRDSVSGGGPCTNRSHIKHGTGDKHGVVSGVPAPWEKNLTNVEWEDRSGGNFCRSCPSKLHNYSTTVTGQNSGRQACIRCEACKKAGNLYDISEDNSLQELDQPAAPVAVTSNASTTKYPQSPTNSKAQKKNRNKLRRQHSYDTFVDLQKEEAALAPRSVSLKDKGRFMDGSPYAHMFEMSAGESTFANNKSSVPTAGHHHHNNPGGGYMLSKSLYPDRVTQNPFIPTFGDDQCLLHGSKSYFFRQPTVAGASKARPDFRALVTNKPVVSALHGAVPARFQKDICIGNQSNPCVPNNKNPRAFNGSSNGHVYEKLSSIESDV
Sigma non-opioid intracellular receptor 1, sequence (Q60492 whole entry): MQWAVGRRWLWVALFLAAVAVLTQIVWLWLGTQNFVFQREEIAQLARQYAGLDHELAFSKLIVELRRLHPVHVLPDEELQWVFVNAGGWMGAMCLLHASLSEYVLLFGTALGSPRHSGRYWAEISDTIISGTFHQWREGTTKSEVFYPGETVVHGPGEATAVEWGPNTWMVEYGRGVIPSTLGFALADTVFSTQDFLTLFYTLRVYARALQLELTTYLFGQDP
Glutamate receptor ionotropic, NMDA 2B (Homo sapiens), sequence (Q13224 27-1484 limits assumed): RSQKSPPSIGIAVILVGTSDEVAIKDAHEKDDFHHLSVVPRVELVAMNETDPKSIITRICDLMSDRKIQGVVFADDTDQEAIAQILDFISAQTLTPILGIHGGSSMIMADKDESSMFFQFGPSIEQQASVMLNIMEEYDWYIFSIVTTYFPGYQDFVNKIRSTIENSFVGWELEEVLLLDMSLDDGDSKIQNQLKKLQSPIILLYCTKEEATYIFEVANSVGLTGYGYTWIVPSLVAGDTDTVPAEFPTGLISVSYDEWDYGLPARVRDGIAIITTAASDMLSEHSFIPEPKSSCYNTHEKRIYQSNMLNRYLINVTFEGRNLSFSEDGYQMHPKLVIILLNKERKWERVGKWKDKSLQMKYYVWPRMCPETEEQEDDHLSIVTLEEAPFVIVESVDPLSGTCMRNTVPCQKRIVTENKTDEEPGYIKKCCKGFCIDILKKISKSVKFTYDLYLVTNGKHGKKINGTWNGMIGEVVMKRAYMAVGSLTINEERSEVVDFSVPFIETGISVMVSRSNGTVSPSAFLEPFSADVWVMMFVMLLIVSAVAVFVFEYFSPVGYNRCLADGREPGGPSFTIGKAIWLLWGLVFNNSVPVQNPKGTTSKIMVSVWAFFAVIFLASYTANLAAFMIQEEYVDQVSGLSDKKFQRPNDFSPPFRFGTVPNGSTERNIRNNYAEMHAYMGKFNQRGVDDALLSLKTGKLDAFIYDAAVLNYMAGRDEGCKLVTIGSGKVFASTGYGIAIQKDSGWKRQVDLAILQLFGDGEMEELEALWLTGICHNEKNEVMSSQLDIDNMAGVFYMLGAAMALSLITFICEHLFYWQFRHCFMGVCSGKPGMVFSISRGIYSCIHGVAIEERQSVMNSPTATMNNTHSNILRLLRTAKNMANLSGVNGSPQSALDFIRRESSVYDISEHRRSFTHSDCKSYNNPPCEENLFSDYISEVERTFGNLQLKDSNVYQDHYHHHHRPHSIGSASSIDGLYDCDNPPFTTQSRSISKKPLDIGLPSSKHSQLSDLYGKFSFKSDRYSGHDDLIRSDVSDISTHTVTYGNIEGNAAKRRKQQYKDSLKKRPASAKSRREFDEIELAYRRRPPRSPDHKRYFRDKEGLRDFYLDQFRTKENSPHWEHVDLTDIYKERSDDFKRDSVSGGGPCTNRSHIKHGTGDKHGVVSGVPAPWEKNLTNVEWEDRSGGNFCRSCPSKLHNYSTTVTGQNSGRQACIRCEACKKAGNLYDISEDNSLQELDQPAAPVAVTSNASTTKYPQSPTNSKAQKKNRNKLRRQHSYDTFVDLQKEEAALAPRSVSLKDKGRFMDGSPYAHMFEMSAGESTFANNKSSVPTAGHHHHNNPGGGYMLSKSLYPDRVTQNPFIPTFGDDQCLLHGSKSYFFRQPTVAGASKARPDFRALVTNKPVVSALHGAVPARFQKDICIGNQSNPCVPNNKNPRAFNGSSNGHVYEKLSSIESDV

With `O=C(c1cc2ccccc2o1)N1CCCN(Cc2ccccc2)CC1`, the viability at 48 h, 50 µM in series [1] stood at 196%; in [6] it was 127%. Moreover, the Ki worked out at 47 nM in series [2], 8 nM in [4] and 1600 nM in series [8]. Also, the values for the IC50 in [3] and in series [9] were 12.71 µg/mL (≈ 38 µM) and 15.89 µg/mL (≈ 47.5 µM), respectively. In addition, the viability at 48 h, 100 µM in [5] was 127%; in series [7] it was 98%.
As for `O=C(c1ccc2ccccc2n1)N1CCCN(Cc2ccccc2)CC1`, the inhibition constant (Ki) in series [2] came to 47 nM; in [4], 19 nM; in series [8], 1500 nM. For the same compound, the figures for the IC50 in [3] and in series [9] were 14.26 µg/mL (≈ 41.3 µM) and 20.35 µg/mL (≈ 58.9 µM), respectively.
`O=C1O[C@H]([C@@H](O)CO)C(O)=C1O` [ASCORBIC ACID]: the figures for the IC50 in series [3] and in series [9] were 12.75 µg/mL (≈ 72.4 µM) and 19.27 µg/mL (≈ 109 µM), respectively.
The like results for `Cc1c(C)c2c(c(C)c1O)CCC(C)(C(=O)O)O2` (stereo unspecified) [TROLOX] were, in that order, 18.73 µg/mL (≈ 74.8 µM) and 20.38 µg/mL (≈ 81.4 µM).
`O=C(c1ccccc1)N1CCCN(Cc2ccccc2)CC1` gave a Ki in series [4] of 116 nM. In addition, the inhibition in [10] and in [11] was 0% in each case.
With `Cc1ccc(CN2CCCN(C(=O)c3cccs3)CC2)c(C)c1`, the Ki amounted to 1800 nM in series [2] and 336 nM in [4]. The same compound gave an inhibition in series [11] of 3%.
For the compound `Cc1ccc(CN2CCCN(C(=O)c3cc4ccccc4o3)CC2)c(C)c1`, the figures for the Ki in series [2], in series [4] and in [8] were 28 nM, 20 nM and 59 nM, respectively. In addition, the IC50 in series [3] was 10.05 µg/mL (≈ 27.7 µM); in series [9] it was 18.56 µg/mL (≈ 51.2 µM). Further, the Activity entry in the series with SH-SY5Y and in the series with PANC-1 was “Non-Toxic” in each case.
Regarding `Cc1ccc(CN2CCCN(C(=O)c3ccncc3)CC2)c(C)c1`, the Ki was 2000 nM in [2], 254 nM in [4] and 116 nM in series [8].
For `O=C(c1cccs1)N1CCCN(Cc2ccccc2)CC1`, the figures for the Ki in [2] and in [4] were 297 nM and 147 nM, respectively. In [11], this compound yielded an inhibition of 0%.
On to `O=C(c1cccc2ccccc12)N1CCCN(Cc2ccccc2)CC1`, for which the Ki in series [2] is 187 nM; in series [4] it was 41 nM. Also, in series [11], the inhibition came to 9%.
Take `Cc1ccc(CN2CCCN(C(=O)c3cccc4ccccc34)CC2)c(C)c1`: the figures for the Ki in [2], in series [4] and in series [8] were 102 nM, 70 nM and 79 nM, respectively.
For the compound `Cc1ccc(CN2CCCN(C(=O)c3ccccc3)CC2)c(C)c1`, the Ki came to 3900 nM in series [2], 849 nM in [4] and 294 nM in series [8].
As to `O=C(c1ccco1)N1CCCN(Cc2ccccc2)CC1`, the Ki was 560 nM in series [2] and 333 nM in series [4]. In [11], this compound registered an inhibition of 1%.
As for `Cc1ccc(CN2CCCN(C(=O)c3ccco3)CC2)c(C)c1`, the Ki in series [2] worked out at 3900 nM; in series [4] it was 690 nM. Moreover, the inhibition in series [11] worked out at 0%.
For `O=C(c1ccncc1)N1CCCN(Cc2ccccc2)CC1`, the Ki in series [2] is 495 nM; in series [4], 267 nM. Further, in [11], the inhibition is 0%.
For `Cc1ccc(CN2CCCN(C(=O)c3ccc4ccccc4n3)CC2)c(C)c1`, the results for the Ki in [2], in series [4] and in series [8] were 35 nM, 29 nM and 108 nM, respectively. For the same compound, the results for the IC50 in series [3] and in [9] were 9.43 µg/mL (≈ 25.2 µM) and 17.44 µg/mL (≈ 46.7 µM), respectively. The viability at 48 h, 100 µM in series [5] came to 51%.
